{"source": "paper PMC6744591", "about": "(Heliyon, 2019)", "key": {"[1]": {"test_system": "alloxan induced diabetes rats", "experiment": "Blood glucose lowering in alloxan-induced diabetic rats", "format": "in vivo, Wister rats", "outline": "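Alloxan at 150 mg/kg i.p. in normal saline given to Wistar rats (~190 g); rats above 120 mg/dl glucose after 5–7 days counted as diabetic. Rats fasted 12 h, water allowed, fasted throughout; 9 per group. […] Basal glucose taken first; tail-vein glucometer readings at set intervals, triplicate averages.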"}, "[2]": {"experiment": "Pharmacokinetics: plasma concentration of insulin in diabetic rats", "format": "in vivo", "details": "for Tmax: plasma insulin, HPLC-UV"}}, "data": [{"substance": "insulin [Ins-solu]", "values": [{"measurement": "decrease in blood glucose levels", "setting": "[1]; fasted, oral, 40.0 I.U/kg, glucometer, % of initial level", "value": "1–2%"}, {"measurement": "maximum decrease in blood glucose levels", "setting": "[1]; fasted, subcutaneous, 4.0 I.U/kg, at 4 h", "value": "> 60", "unit": "%"}, {"measurement": "time for which decrease in blood glucose level was sustained", "setting": "[1]; subcutaneous, 4.0 I.U/kg", "value": "over 4 h"}, {"measurement": "Tmax", "setting": "[2]; oral, 40 IU/kg", "value": 3.0, "unit": "h"}, {"measurement": "AUC", "setting": "[2]; subcutaneous, 4.0 IU/kg, over 12 h, linear trapezoidal rule, mean ± SD, n = 5", "value": "342.56 ± 30.9", "unit": "µg/mL/h"}, {"measurement": "Tmax", "setting": "[2]; subcutaneous, 4.0 IU/kg", "value": 1.0, "unit": "h"}]}]}
